PMC3169429 (ACS chemical biology, 2010)

What was measured:
[1] = target: T1, bacteriophage T4 clamp loader, gp44/62 (Enterobacteria phage T4, UniProt P04526); settings: read-out: Ki (inhibition constant) against gp44/62; cited from earlier work
T1 sequence (P04526 1-319): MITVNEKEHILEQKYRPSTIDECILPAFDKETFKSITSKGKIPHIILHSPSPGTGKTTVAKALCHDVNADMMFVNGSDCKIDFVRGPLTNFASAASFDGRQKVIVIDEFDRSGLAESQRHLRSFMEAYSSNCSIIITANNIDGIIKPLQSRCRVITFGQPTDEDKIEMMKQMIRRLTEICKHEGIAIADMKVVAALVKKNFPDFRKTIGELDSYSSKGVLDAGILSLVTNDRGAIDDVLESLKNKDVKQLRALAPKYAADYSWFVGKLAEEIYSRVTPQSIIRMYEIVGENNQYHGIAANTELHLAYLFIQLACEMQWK
T1 sequence (P04527 1-187 partner): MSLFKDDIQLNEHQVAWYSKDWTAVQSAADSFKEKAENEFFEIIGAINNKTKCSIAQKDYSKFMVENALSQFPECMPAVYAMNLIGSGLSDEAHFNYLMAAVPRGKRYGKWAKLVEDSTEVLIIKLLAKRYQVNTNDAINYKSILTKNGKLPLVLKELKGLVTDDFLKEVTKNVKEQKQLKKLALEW

[2] = target: T2, gp44/62 opening of CPM-labeled gp45 (Enterobacteria phage T4, UniProt P04526); assay: FRET quenching / stopped-flow fluorescence clamp opening assay; format: biochemical, bacteriophage T4; settings: 1 mM nucleotide, CPM-labeled gp45 mixed with gp44/62
T2 sequence (P04526 1-319): T1 sequence (P04526 1-319)
T2 sequence (P04527 1-187 partner): T1 sequence (P04527 1-187 partner)

R175K mutant of gp44/62 = R175K mutant of gp44/62 (Enterobacteria phage T4, UniProt P04526, R175K); assay: ATPase inhibition assay, gp44/62 R175K mutant; format: biochemical, bacteriophage T4
R175L mutant of gp44/62 = R175L mutant of gp44/62 (Enterobacteria phage T4, UniProt P04526, R175L); assay: ATPase inhibition assay, gp44/62 R175L mutant; format: biochemical, bacteriophage T4
[3] = target: E. coli clamp loader, γ-complex (Escherichia coli, UniProt P06710); assay: ATPase inhibition assay, γ-complex; format: biochemical
[4] = target: T1, bacteriophage T4 clamp loader, gp44/62; assay: ATPase inhibition assay, wild-type gp44/62; format: biochemical; settings: for Selectivity Factor: Ki (γ-complex) / Ki (gp44/62)
T4 bacteriophage [5] = assay: Plaque forming assay in JA300 E. coli; format: cell-based, T4 bacteriophage in E. coli JA300
T4 bacteriophage [6] = assay: Plaque forming assay in deoxythymidine kinase deficient E. coli KY895; format: cell-based, T4 bacteriophage in E. coli KY895 (tdk-1); settings: 100 µg/ml
Summary of the method: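 The plaque assay used the deoxythymidine kinase knockout E. coli strain KY895 in place of JA300. An overnight culture was diluted 1:150 in LB and pre-incubated with the nucleoside for 60 min at 37°C. Cells were infected with ~300 pfu T4 and plated over LB/agar for 24 h at 37°C. Plaques were counted manually; ANOVA and t-test were applied.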

JA300 E. coli cells = assay: Toxicity screen against E. coli; format: cell-based, Escherichia coli; settings: in suspension or plated on LB/agar for extended periods
[7] = target: T3, bacteriophage T4 replicase (Enterobacteria phage T4, UniProt P04526); assay: Replicase formation; format: biochemical; settings: 100 µM inhibitor
T3 sequence (P04526 1-319): T1 sequence (P04526 1-319)
T3 sequence (P04527 1-187 partner): T1 sequence (P04527 1-187 partner)

T4 DNA polymerase = assay: DNA polymerase activity in the strand displacement assay; format: biochemical, bacteriophage T4; settings: absence or presence of 100 µM d5-NITP
gp44/62 = target: T4, gp44/62 (Enterobacteria phage T4, UniProt P04526); assay: Hydrolysis of nucleotide substrates by gp44/62; format: biochemical, bacteriophage T4; settings: nucleotide substrates at 500 µM
T4 sequence (P04526 1-319): T1 sequence (P04526 1-319)
T4 sequence (P04527 1-187 partner): T1 sequence (P04527 1-187 partner)
Summary of the method: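 Wild-type T4 gp44/62 purified from an overproducing strain. Each ribo- or deoxy-nucleotide was supplied as substrate. Hydrolysis was read as Pi release by malachite green.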

Chain of R175L mutant of gp44/62 (P04526 whole entry R175L, one chain of several): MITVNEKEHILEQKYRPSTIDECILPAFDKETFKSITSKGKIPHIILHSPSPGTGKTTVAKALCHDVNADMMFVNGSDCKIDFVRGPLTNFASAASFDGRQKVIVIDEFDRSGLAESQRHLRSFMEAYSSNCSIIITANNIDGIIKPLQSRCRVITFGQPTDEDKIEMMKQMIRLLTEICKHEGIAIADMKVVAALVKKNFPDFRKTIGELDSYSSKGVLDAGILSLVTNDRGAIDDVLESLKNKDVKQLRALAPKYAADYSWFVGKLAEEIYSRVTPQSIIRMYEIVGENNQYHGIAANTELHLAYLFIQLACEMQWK
Chain of R175K mutant of gp44/62 (P04526 whole entry R175K, one chain of several): as the sequence (P04526 whole entry R175L, one chain of several) above, with L175K counted along it

## Nc1ncnc2c1ncn2C1OC(COP(=O)(O)OP(=O)(O)NP(=O)(O)O)C(O)C1O (stereo not drawn) [AMP-PNP, 5'-adenylyl-beta, gamma-imidodiphosphate]
[1]
  Ki: 1.2 mM

## Nc1ncnc2c1ncn2[C@@H]1O[C@H](COP(=O)(O)OP(=O)(O)OP(=O)(O)O)[C@@H](O)[C@H]1O [ATP, reference compound]
[2]
  Amplitude of change in fluorescence (clamp opening): 0.2199 ± 0.0004 units

## Nc1ncnc2c1ncn2[C@@H]1O[C@H](CO[P@](=O)(O)O[P@](=O)(O)O[P@@](=O)(O)S)[C@@H](O)[C@H]1O [ATPγS, reference compound]
R175K mutant of gp44/62
  Ki: 14 ± 3.5 µM
R175L mutant of gp44/62
  Ki: 33.2 ± 8 µM
[3]
  Ki: 13 ± 4.5 µM
[4]
  Selectivity Factor: 0.44

## O=C(N[C@H](CO)[C@H](O)c1ccc([N+](=O)[O-])cc1)C(Cl)Cl [chloramphenicol, reference compound]
T4 bacteriophage [5]; bacteriostatic agent control
  Decrease in phage infectivity: does not cause an appreciable decrease

## O=[N+]([O-])c1cccc2c1ccn2[C@H]1C[C@H](O)[C@@H](COP(=O)(O)OP(=O)(O)OP(=O)(O)O)O1 [d4-NITP, 4-nitro-indolyl-2’-deoxyriboside triphosphate]
[4]
  Selectivity Factor: 0.32
[4]; wild type gp44/62
  Fold higher Ki than d5-NITP: ~ 6 fold

## Nc1ccc2c(ccn2[C@H]2C[C@H](O)[C@@H](COP(=O)(O)OP(=O)(O)OP(=O)(O)O)O2)c1 [d5-AITP, 5-amino-indolyl-2’-deoxyriboside triphosphate]
[4]
  Selectivity Factor: < 0.23

## O=P(O)(O)OP(=O)(O)OP(=O)(O)OC[C@H]1O[C@@H](n2ccc3cc(C4=CCCCC4)ccc32)C[C@@H]1O [d5-CEITP, 5-cyclohexene-indolyl-2’-deoxyriboside triphosphate]
[4]
  Selectivity Factor: 1.18

## O=P(O)(O)OP(=O)(O)OP(=O)(O)OC[C@H]1O[C@@H](n2ccc3cc(C4CCCCC4)ccc32)C[C@@H]1O [d5-CHITP, 5-cyclohexyl-indolyl-2’-deoxyriboside triphosphate]
[4]
  Selectivity Factor: 0.51

## CCc1ccc2c(ccn2[C@H]2C[C@H](O)[C@@H](COP(=O)(O)OP(=O)(O)OP(=O)(O)O)O2)c1 [d5-EtITP, 5-ethyl-indolyl-2’-deoxyriboside triphosphate]
R175L mutant of gp44/62
  Fold lower Ki in R175L mutant compared to wild type enzyme: ~ 10 fold
[4]
  Selectivity Factor: 0.11

## C=Cc1ccc2c(ccn2[C@H]2C[C@H](O)[C@@H](CO)O2)c1 [d5-Ey, 5-ethylene-indolyl-2'-deoxyribose]
T4 bacteriophage [5]; 150 µg/mL
  Inhibition of plaque formation: 15%

## C=Cc1ccc2c(ccn2[C@H]2C[C@H](O)[C@@H](COP(=O)(O)OP(=O)(O)OP(=O)(O)O)O2)c1 [d5-EyITP, 5-ethylene-indolyl-2’-deoxyriboside triphosphate]
R175L mutant of gp44/62
  Fold lower Ki in R175L mutant compared to wild type enzyme: ~ 10 fold
[4]
  Selectivity Factor: < 0.15

## OC[C@H]1O[C@@H](n2ccc3cc(F)ccc32)C[C@@H]1O [d5-FI, 5-fluoro-indolyl-2’-deoxyriboside]
T4 bacteriophage [5]; 100 µg/mL
  Inhibition of plaque formation: do not inhibit plaque formation

## O=P(O)(O)OP(=O)(O)OP(=O)(O)OC[C@H]1O[C@@H](n2ccc3cc(F)ccc32)C[C@@H]1O [d5-FITP, 5-fluoro-indolyl-2’-deoxyriboside triphosphate]
[4]
  Selectivity Factor: < 0.17

## O=[N+]([O-])c1ccc2c(ccn2[C@H]2C[C@H](O)[C@@H](CO)O2)c1 [d5-NI, 5-nitro-indolyl-2’-deoxyriboside]
T4 bacteriophage [6]
  Effect on plaque formation in tdk-1 strain KY895 compared to wild-type JA300: significantly reduced
JA300 E. coli cells
  Bactericidal or bacteriostatic effect on E. coli: does not produce a significant bactericidal or bacteriostatic effect
T4 bacteriophage [5]; 25 µg/mL versus 50 µg/mL
  Fold less protection at 25 µg/mL than at 50 µg/mL: ~ 2.5 fold
T4 bacteriophage [5]; E. coli preincubated with 100 µg/mL
  Fewer plaques compared to untreated E. coli: ~ 40%
[4]; at concentrations greater than 200 µM
  Inhibition of gp44/62: does not inhibit

## O=[N+]([O-])c1ccc2c(ccn2[C@H]2C[C@H](O)[C@@H](COP(=O)(O)OP(=O)(O)OP(=O)(O)O)O2)c1 [d5-NITP, 5-nitro-indolyl-2’-deoxyriboside triphosphate]
[2]
  Amplitude of change in fluorescence (clamp opening): 0.044 ± 0.002 units
[7]
  Formation of the replicase complex: inhibits formation of the replicase complex
T4 DNA polymerase
  Effect on polymerase activity (products generated by polymerase alone): identical amounts of products are generated

## O=P(O)(O)OP(=O)(O)OP(=O)(O)OC[C@H]1O[C@@H](n2ccc3cc(-c4ccccc4)ccc32)C[C@@H]1O [d5-PhITP, 5-phenyl-indolyl-2’-deoxyriboside triphosphate]
[4]
  Selectivity Factor: 0.18

## O=[N+]([O-])c1ccc2ccn([C@H]3C[C@H](O)[C@@H](COP(=O)(O)OP(=O)(O)OP(=O)(O)O)O3)c2c1 [d6-NITP, 6-nitro-indolyl-2’-deoxyriboside triphosphate]
[4]
  Selectivity Factor: 1.59

## Nc1ncnc2c1ncn2[C@H]1C[C@H](O)[C@@H](COP(=O)(O)OP(=O)(O)OP(=O)(O)O)O1 [dATP, reference compound]
gp44/62
  Hydrolysis by gp44/62: hydrolyzes dATP just as efficiently as ATP

## O=P(O)(O)OP(=O)(O)OP(=O)(O)OCC1OC(n2ccc3ccccc32)CC1O (stereo not drawn) [dITP, indolyl-2’-deoxyriboside triphosphate]
[4]
  Selectivity Factor: < 0.30

## O=[N+]([O-])c1ccc2c(ccn2[C@@H]2O[C@H](COP(=O)(O)OP(=O)(O)OP(=O)(O)O)[C@@H](O)[C@H]2O)c1 [r5-NITP, 5-nitro-indolyl-2’-ribose triphosphate]
gp44/62
  Hydrolysis by gp44/62: incapable of hydrolyzing r5-NITP
[4]; dose-dependent inhibition of gp44/62 ATPase activity
  Hill coefficient: ~ 1
